S1P3 antag – blocks the human S1P3 receptor. Q99500. CHO S1P3 NFAT-BLA reporter, FRET fluorescence, antagonist mode. inhibition, % at 4.98 µM. 170,000 tested, 0.27% active. AID 485;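 active means inhibition above the plate cutoff, the mean inhibition of test wells on that plate plus 3 SD, cut at about 28% in these data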;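 further: cells challenged with S1P at its EC80 of 0.8 µM; blue over green emission ratio from cleaved BLA substrate after 4 h stimulation; 0% = S1P-stimulated wells and 100% = unstimulated DMSO-only wells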
MDM2 E3 inh – blocks human Mdm2 ubiquitin ligase activity | signal enhancement, % at 5 µM | cell-based MDM2 ubiquitination luciferase reporter, 2 h; 0 = plate control, 100 = twice control, blank-subtracted | AID 1230 | 210,000 tested, 0.11% active | Q00987;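 active means signal enhancement of 30% or more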;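 further: luminescence tracks abundance of the self-degrading MDM2-luciferase fusion protein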
Target sequence (Q00987 whole entry, looked up, the tested form may be a part): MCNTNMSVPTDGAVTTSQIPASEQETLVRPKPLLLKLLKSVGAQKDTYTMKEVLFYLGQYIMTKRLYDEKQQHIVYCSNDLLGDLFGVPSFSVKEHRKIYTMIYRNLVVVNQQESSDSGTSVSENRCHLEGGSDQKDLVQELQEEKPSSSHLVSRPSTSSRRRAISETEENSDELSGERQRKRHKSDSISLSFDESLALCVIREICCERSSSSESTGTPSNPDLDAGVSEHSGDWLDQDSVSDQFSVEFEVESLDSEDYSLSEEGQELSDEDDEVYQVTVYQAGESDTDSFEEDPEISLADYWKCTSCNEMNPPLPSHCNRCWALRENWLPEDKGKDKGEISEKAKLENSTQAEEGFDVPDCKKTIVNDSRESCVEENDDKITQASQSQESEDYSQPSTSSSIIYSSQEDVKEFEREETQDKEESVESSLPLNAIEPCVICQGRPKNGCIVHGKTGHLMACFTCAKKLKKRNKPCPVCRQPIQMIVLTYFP
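Buffer or medium: Cells held in DMEM | Assay system: Stable mammalian line carrying autodegrading MDM2–luciferase fusion reporter | Quantity: 2000 cells/well | Times: 4 h settle plus 2 h compound, 37 °C | Doses: One concentration, 5 µM, with 0.2% DMSO | Technique: Luminescence with SteadyLite reagent, 15 min at room temperature | Benchmarks: Plate controls and plate blanks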
CHOP inhibitor – blocks CHOP induction under ER stress. 220,000 tested, 3.8% active. AID 2732. inhibition, % at 10 µM. CHO-K1 CHOP-promoter luciferase, tunicamycin-induced, 15-18 h;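 active means compounds that reduced the stress-induced luciferase reporter signal by more than about 70% of percent inhibition, limit read from the data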;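 further: 0% = tunicamycin plus vehicle and 100% = wells without tunicamycin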
Hsp70 activator – switches on Hsp70 transcription; HeLa Hsp70 promoter luciferase reporter, luminescence; scaled: vehicle 0, proteasome-inhibitor control 100%; activation, % at 10 µM; 200,000 tested, 0.04% active;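 active means activation above the mean across all tested compounds plus 3 SD, cutoff set per campaign, cut at about 5.5% in these data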;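 further: 100% = MG132 at 30 µM as the positive control and 0% = DMSO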
The depositor's hits bear a star; . = no result shown. Sampled rows, rich in hits. Any-hit rate of the full collection: about 4%.

SMILES	S1P3 antag	MDM2 E3 inh	CHOP inhibitor	Hsp70 activator
COc1ccccc1N1CCN(S(=O)(=O)Cc2ccccc2Cl)CC1	22	-24	33	0
CC1(CCc2ccccc2)NC(=O)N(CC(=O)N2CC(=O)Nc3ccccc32)C1=O (configuration not stated)	-13	-13	-13	.
CCNc1nc(NCC)nc(-n2nc(C)cc2C)n1	18	-2	-133	0
O=C(/C=C/c1cccc(F)c1)N(c1ccccn1)C1CCCCC1	-15	-7	0	0
COc1ccc(Cl)cc1Nc1nc(NCCO)nc(N2CCCC2)n1	9	-8	74*	0
CC(C)C[C@@H]1NC(=O)[C@H](C(C)C)NC(=O)c2cc([N+](=O)[O-])cc(I)c2OCC[C@@H](C(N)=O)NC1=O	-20	.	19	0
c1ccc(Nc2cccc3c(Nc4ccccc4)cccc23)cc1	14	.	79*	.
FC(F)Oc1ccc(/C=N/NC(=S)Nc2cc(C(F)(F)F)ccc2Cl)cc1	-22	-12	76*	-1
COc1ccccc1C1CC(c2cccs2)=Nc2ccccc2S1 (configuration not stated)	.	-8	84*	0
Cc1c(Cl)c([N+](=O)[O-])nn1Cc1ccc(C(=O)N/N=C\c2ccccn2)o1	-12	4	73*	0
COc1ccc(/C=N/n2cnn(Cc3ccccc3Cl)c2=S)cc1	-13	-20	17	0
O=C(Nc1cc(C(F)(F)F)ccc1N1CCOCC1)C1Cc2ccccc2CN1C(=O)c1ccco1 (configuration not stated)	-13	-5	72*	0
O=C(CSc1nnc(-c2ccccc2)n1Cc1ccccc1)NNC(=O)c1ccccc1O	-2	-6	2	0
CC(=O)Oc1cccc(/C=C2\C=C(c3ccc(C)cc3)OC2=O)c1	-1	-39	9	0
CCCN(CCC)c1nc2ccccc2nc1C(C#N)C(=O)OC(C)COC (configuration not stated)	.	-19	87*	0
CCn1cc(NC(=O)CCl)c(C)n1	-27	-11	-29	0
COc1ccc(NC(=O)Cn2nnc(-c3ccccc3NS(=O)(=O)c3ccccc3)n2)cc1	-2	-7	69	0
O=C(Nc1cc(C(F)(F)F)ccc1N1CCOCC1)c1cccc(F)c1	.	2	76*	0
CCOC(=O)NC(NC(=S)Nc1ccc(OC)cc1)C(Cl)(Cl)Cl (configuration not stated)	-2	-6	-1	0
CC(C)(C)c1ccc(C(=O)N2CCCCCC2=O)cc1	.	-48	89*	-1
CCOc1ccc(-c2cc(NC(=O)Cn3ncc4c3-c3ccccc3OC4)on2)cc1OCC	-19	-12	100*	0
O=C(COc1ccc2ccccc2c1)Nc1nc2ccccc2[nH]1	.	-26	78*	0
CC(C)C1COC(c2cccn2Cc2ccccc2Cl)=N1 (configuration not stated)	-11	-26	4	0
COCCCN=C1NN=C(c2cc(C)n(-c3ccccc3F)c2C)CS1	-11	-57	44	1
Cc1ccc(N2C(=O)CC(Nc3ccccc3)C2=O)cc1 (configuration not stated)	.	-24	1	0
SMILES	S1P3 antag	MDM2 E3 inh	CHOP inhibitor	Hsp70 activator
Cc1[nH]c2ccccc2c1/C=C/c1nc2ccccc2c(=O)[nH]1	23	-5	76*	.
COC(=O)c1sccc1NC(=O)C1CC2CCC1C2 (configuration not stated)	4	-20	94*	0
CCc1ccc(S(=O)(=O)NCc2csc(-c3ccccc3)n2)s1	2	-13	73*	0
CCN(CC)c1ccc(C(=O)OCc2c(C)noc2C)cc1	2	-10	9	0
CCN(CC)C(=O)CNC(=O)Cc1ccc(Cl)cc1	.	-6	19	0
O=C(Nc1nc2cc3c(cc2s1)OCCO3)C1=COCCO1	4	-84	94*	.
O=C(NCc1ccc(Cl)cc1)C(=O)NCC1OCCN1C(=O)c1ccc(Cl)cc1 (configuration not stated)	-17	-12	25	0
CC(=O)NC1CC(C)(C)N(OC(C)=O)C(C)(C)C1	.	-8	-2	0
CCOC(=O)N1CCN(C(=O)C(=O)N/N=C/c2ccc(OC)cc2OC)CC1	9	-4	1	.
Cn1cc(C(=O)CCl)c2ccccc21	-2	-1	88*	0
C=CCc1ccccc1OCC(O)CN1CCN(c2ccc(C)cc2)CC1 (configuration not stated)	3	-27	79*	0
Cc1cc(C)c(C)c(OCC(=O)NCc2nc(-c3ccccc3)no2)c1	-7	-12	86*	0
COc1ccc(OC)c(/C(O)=C/C(=O)C(=O)Nc2ccccc2OC)c1	.	-10	75*	0
CCc1ccc2c(c1)C1(C(=O)N2)N2CCCC2C(C(=O)c2ccc3ccccc3c2)C12C(=O)Nc1ccccc12 (configuration not stated)	-11	-3	106*	0
O=C(Nc1ccccc1)c1ccc(-c2ccc(Br)cc2)o1	.	-7	15	0
Cc1cc(NC(=O)CSc2nc(C(C)C)nc3sc(C)c(C)c23)no1	-6	-4	85*	0
COc1ccc(C2C(C(=O)OCC3CCCO3)=C(C)NC3=C2C(=O)CC(c2ccco2)C3)cc1O (configuration not stated)	.	-9	-5	0
Cc1cccc(N2CCN(C(=O)c3cc4c(=O)n(C)c5ccccc5c4n3C)CC2)c1C	-30	-7	79*	0
OCCNc1nc(-c2ccccc2)c2cc(Cl)ccc2n1	-9	-3	10	0
COc1ccc2[nH]cc(S(=O)(=O)c3ccc(C)cc3)c2c1	-11	0	-5	0
CC(C)(C)n1nnnc1C(c1ccc(F)cc1)N(Cc1ccc(F)cc1)Cc1ccco1 (configuration not stated)	.	1	49	0
O=S(=O)(c1ccccc1)N1CCN(C(=S)Nc2ccc(F)cc2)CC1	4	.	8	0
O=C(COc1ccccc1)Nc1cccc2nsnc12	18	10	76*	0
Cc1cccc(NS(=O)(=O)c2cnc(Cl)c(Br)c2)n1	-5	-17	12	0
Cc1occc1C(=O)N1CCN(c2ccc(Cl)c(Cl)c2)CC1	-19	7	75*	0
Cc1ccc(NC(=O)CN2CCCCCC2)c(Br)c1	-30	-5	75*	0
Cn1nc(-c2ccc(Cl)cc2)c2cc(C(=O)N3CCN(c4ccccn4)CC3)sc21	11	-16	90*	0
COC(=O)Cn1cc(C#N)c2ccccc21	.	-3	-11	0
CC(C)CNC(=O)CSc1nnc(-c2ccccn2)n1Cc1ccccc1	-6	-11	71*	0
S=C1NCCOCCOCCNC(=S)N2CCOCCOCCN1CCOCCOCC2	0	3	20	0

Screening results (PubChem)
